Activity calls are given as the source filed them. No cut-off for these calls is given here.
Columns and labels:
MCF7 [1] = assay: Cytotoxicity against human MCF7 cells after 48 hrs by SRB assay; format: functional; details: MCF7, 48 h
In short: (§1)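 5000–10,000 cells/well preincubated 24 h at 37 °C, 5% CO2, with TCA-fixed time-zero wells. Fivefold serial dilutions (100 to 0.0064 µM) and a DMSO-matched medium control, exposed 48 h. Fixed in 10% TCA for 60 min at 4 °C, stained with 0.4% SRB in 1% acetic acid, solubilized in 10 mM Tris base, read at 515–564 nm. GI50 from variable-slope sigmoidal fits; triplicates, at least two independent experiments.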

[2] = Cytotoxicity against human 184B5 cells after 48 hrs by SRB assay; format: cell-based; in short: as §1
MDA-MB-468 = assay: Cytotoxicity against human MDA-MB-468 cells after 48 hrs by SRB assay; format: functional; details: MDA-MB-468, 48 h; in short: as §1
[3] = Cytotoxicity against human MCF10A cells after 48 hrs by SRB assay; format: cell-based, MCF-10A; in short: as §1
MCF7 [4] = assay: Cell cycle arrest in human MCF7 cells assessed as accumulation at G1/G0 phase at 20 uM by flow cytometry; format: functional
In short: (§2)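 MCF7 (RPMI 1640, 10% FBS, 2 mM L-glutamine) or MCF10A (mammary epithelial basal medium plus MEGM supplements) treated 24 h at 20 or 40 µM with DMSO vehicle controls. 2.0 × 10^6 cells fixed in ice-cold 70% ethanol at -20 °C, then stained 30 min at 37 °C with 100 µg/mL PI, RNase A, 0.3% NP-40 and 0.1% sodium citrate. Phase fractions taken from DNA-content histograms.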

MCF7 [5] = assay: Cell cycle arrest in human MCF7 cells assessed as accumulation at S phase at 40 uM by flow cytometry; format: functional; in short: as §2
MCF7 [6] = assay: Cell cycle arrest in human MCF7 cells assessed as accumulation at G1/G0 phase at 40 uM by flow cytometry; format: functional; in short: as §2
MCF7 [7] = assay: Induction of apoptosis in human MCF7 cells assessed as cell death at 40 uM after 24 hrs; format: functional
In short: (§3)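 MCF7 cells grown in RPMI 1640 with 10% FBS and 2 mM L-glutamine at 37 °C, 5% CO2. Treated 24 h, with DMSO-only medium as negative control. 2.0 × 10⁶ cells harvested, fixed in ice-cold 70% ethanol at −20 °C, and stained 30 min at 37 °C with PI mix (100 µg/mL PI, RNase A, 0.3% NP-40, 0.1% sodium citrate). DNA content read by flow cytometry; apoptotic fraction taken from DNA histograms.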

MCF7 [8] = assay: Cell cycle arrest in human MCF7 cells assessed as accumulation at G2/M phase at 20 uM by flow cytometry; format: functional; in short: as §2
MCF7 [9] = assay: Induction of apoptosis in human MCF7 cells assessed as cell death at 20 uM after 24 hrs; format: functional; in short: as §3
MCF7 [10] = assay: Cell cycle arrest in human MCF7 cells assessed as accumulation at S phase at 20 uM by flow cytometry; format: functional; in short: as §2
MCF7 [11] = assay: Cell cycle arrest in human MCF7 cells assessed as accumulation at G2/M phase at 40 uM by flow cytometry; format: functional; in short: as §2
MCF-10A = assay: Cell cycle arrest in human MCF10A cells assessed as decrease in at S phase at 20 uM by flow cytometry; format: functional, cell-based; in short: as §2
MCF7 [12] = assay: Induction of apoptosis in human MCF7 cells assessed as cell death; format: functional, cell-based

| SMILES | GI50 (MCF7 [1]) [µM] | GI50 at 48 h [2] [µM] | GI50 (MDA-MB-468) [µM] | GI50 at 48 h [3] [µM] | also measured |
| --- | --- | --- | --- | --- | --- |
| NC(=S)N/N=C1/C(=O)N(CN2CCN(c3ccnc4cc(Cl)ccc34)CC2)c2cccc(Br)c21 | 46.6 | 46.4 | 40.4 | 29.4 | – |
| O=C1C(=O)N(CN2CCN(c3ccnc4cc(Cl)ccc34)CC2)c2cc(Br)ccc21 | 17.6 | 33.2 | 35.8 | 17.9 | – |
| CCN(CC)CCCC(C)Nc1ccnc2cc(Cl)ccc12 (stereo unspecified) [CHLOROQUINE] | – | 76.1 | – | 81.3 | – |
| O=C1C(=O)N(CN2CCN(c3ccnc4cc(C(F)(F)F)ccc34)CC2)c2cc(Br)ccc21 | 28.1 | 21.8 | 24.8 | 24.4 | – |
| O=C1C(=O)N(CN2CCN(c3ccnc4cc(Cl)ccc34)CC2)c2cc(Cl)ccc21 | 26.1 | 47.5 | 36.6 | 67.8 | – |
| NC(=S)N/N=C1\C(=O)Nc2cc(Cl)ccc21 | 17.2 | 40.8 | 17.7 | 48.5 | – |
| O=C1C(=O)N(CN2CCN(c3ccnc4cc(Cl)ccc34)CC2)c2ccccc21 | 48.3 | 71.7 | 37.9 | 45.9 | – |
| O=C1C(=O)N(CN2CCN(c3ccnc4cc(Cl)ccc34)CC2)c2cccc(Cl)c21 | 39.1 | 77.7 | 37.8 | 25.6 | – |
| NC(=S)N/N=C1/C(=O)N(CN2CCN(c3ccnc4cc(C(F)(F)F)ccc34)CC2)c2cccc(Br)c21 | 50.6 | 26.4 | 30.4 | 30.6 | – |
| NC(=S)N/N=C1/C(=O)N(CN2CCN(c3ccnc4cc(Cl)ccc34)CC2)c2cccc(Cl)c21 | 57.5 | 20.7 | 57.6 | 19.8 | – |
| NC(=S)N/N=C1/C(=O)N(CN2CCN(c3ccnc4cc(C(F)(F)F)ccc34)CC2)c2cc(Cl)ccc21 | 24.6 | 20.1 | 11 | 38.8 | – |
| NC(=S)N/N=C1/C(=O)N(CN2CCN(c3ccnc4cc(C(F)(F)F)ccc34)CC2)c2cccc(Cl)c21 | 21.6 | 87.8 | 23 | 51.7 | Activity (MCF7 [4]): 64%; Activity (MCF7 [5]): 16%; Activity (MCF7 [6]): 65%; Activity (MCF7 [7]): Active; Activity (MCF7 [8]): 12%; Activity (MCF7 [9]): Active; Activity (MCF7 [10]): 17%; Activity (MCF7 [11]): 11%; Activity (MCF-10A): inactive |
| NC(=S)N/N=C1\C(=O)Nc2cc(Br)ccc21 | 17.9 | 34.9 | 18.6 | 32 | – |
| NC(=S)N/N=C1/C(=O)N(CN2CCN(c3ccnc4cc(C(F)(F)F)ccc34)CC2)c2cc(Br)ccc21 | 35.5 | 21.4 | 39.6 | 26.9 | – |
| NC(=S)N/N=C1/C(=O)N(CN2CCN(c3ccnc4cc(Cl)ccc34)CC2)c2cc(Br)ccc21 | 11.4 | 13.1 | 11.2 | 22.1 | – |
| O=C1C(=O)N(CN2CCN(c3ccnc4cc(C(F)(F)F)ccc34)CC2)c2cccc(Br)c21 | 66.8 | 49.7 | 52.2 | 37.9 | – |
| NC(=S)N/N=C1/C(=O)N(CN2CCN(c3ccnc4cc(Cl)ccc34)CC2)c2cc(Cl)ccc21 | 22.5 | 41.3 | 26.5 | 64.6 | – |
| NC(=S)/N=N/c1c(O)[nH]c2ccccc12 | 36.9 | 60.4 | 35.5 | 88.8 | – |
| O=C1C(=O)N(CN2CCN(c3ccnc4cc(C(F)(F)F)ccc34)CC2)c2cc(Cl)ccc21 | 15.8 | 25.2 | 26.1 | 32.8 | – |
| O=C1C(=O)N(CN2CCN(c3ccnc4cc(Cl)ccc34)CC2)c2cccc(Br)c21 | 15.1 | 49 | 15.9 | 65.6 | Activity (MCF7 [4]): 63%; Activity (MCF7 [5]): 14%; Activity (MCF7 [6]): 64%; Activity (MCF7 [7]): 10%; Activity (MCF7 [12]): Dose-dependent effect; Activity (MCF7 [8]): 14%; Activity (MCF7 [9]): 6%; Activity (MCF7 [10]): 18%; Activity (MCF7 [11]): 12%; Activity (MCF-10A): inactive |
| NC(=S)N/N=C1/C(=O)N(CN2CCN(c3ccnc4cc(Cl)ccc34)CC2)c2ccccc21 | 23 | 28.8 | 20.6 | 27.7 | – |
| NC(=S)N/N=C1/C(=O)N(CN2CCN(c3ccnc4cc(C(F)(F)F)ccc34)CC2)c2ccccc21 | 13.9 | 20.2 | 10.3 | 22.6 | – |
| NC(=S)N/N=C1\C(=O)Nc2cccc(Cl)c21 | 30.2 | 25.9 | 24 | 28.7 | – |
| O=C1C(=O)N(CN2CCN(c3ccnc4cc(C(F)(F)F)ccc34)CC2)c2cccc(Cl)c21 | 16.9 | 47.4 | 28.4 | 24 | – |
| NC(=S)N/N=C1\C(=O)Nc2cccc(Br)c21 | 14.8 | 22.6 | 21.2 | 21.4 | – |
| O=C1C(=O)N(CN2CCN(c3ccnc4cc(C(F)(F)F)ccc34)CC2)c2ccccc21 | 34 | 43.9 | 15.3 | 70 | – |
